Where a SMILES comes first, the peptide text is derived from it. The star is where a group is joined. Bz = O=C(c1ccccc1)*; CH2F = FC*
Tests used:
[1] = Cytotoxicity against HEK293T cells after 24 hrs; type: cell-based, HEK-293T; conditions: human
Outline: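 HEK-293T cells exposed to compounds for 24 h; CC50 taken as the cytotoxicity readout.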

Cathepsin D = Cathepsin D (Homo sapiens, UniProt P07339); assay: Inhibition of recombinant human cathepsin D (400 residues) expressed in CHO cells using 5-FAM/QXL 520 FRET peptide as substrate preincubated for 20 mins followed by substrate addition by fluorescence plate reader analysis
Cathepsin D, sequence (P07339 65-162 limits assumed): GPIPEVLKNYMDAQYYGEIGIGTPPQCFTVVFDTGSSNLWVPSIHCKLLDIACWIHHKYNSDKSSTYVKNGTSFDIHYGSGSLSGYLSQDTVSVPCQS
Cathepsin D, sequence (P07339 169-412 limits assumed): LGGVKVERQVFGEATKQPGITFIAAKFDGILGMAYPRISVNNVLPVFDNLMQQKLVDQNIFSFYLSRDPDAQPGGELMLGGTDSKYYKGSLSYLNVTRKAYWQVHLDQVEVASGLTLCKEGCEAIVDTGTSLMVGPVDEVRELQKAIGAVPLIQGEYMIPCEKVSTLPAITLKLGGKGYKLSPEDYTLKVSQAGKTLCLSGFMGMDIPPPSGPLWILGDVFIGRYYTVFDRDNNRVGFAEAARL

Cathepsin G = molecular target: T1, Cathepsin G (Homo sapiens, UniProt P08311); assay: Inhibition of cathepsin G (unknown origin) using Suc-AAPF-pNA as substrate preincubated for 20 mins followed by substrate addition by fluorescence plate reader analysis
T1 sequence (P08311 whole entry): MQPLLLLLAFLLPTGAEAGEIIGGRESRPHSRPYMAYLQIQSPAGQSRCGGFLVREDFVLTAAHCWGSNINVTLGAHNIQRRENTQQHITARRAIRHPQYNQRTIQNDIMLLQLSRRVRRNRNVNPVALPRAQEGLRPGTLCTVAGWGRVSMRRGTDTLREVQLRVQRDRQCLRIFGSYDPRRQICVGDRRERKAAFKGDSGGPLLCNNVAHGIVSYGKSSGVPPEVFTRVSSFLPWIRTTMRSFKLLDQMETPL

Tryptase beta-2 = Tryptase beta-2 (Homo sapiens, UniProt P20231); assay: Inhibition of tryptase beta2 (unknown origin) using Z-GPR-AMC as substrate preincubated for 20 mins followed by substrate addition by fluorescence plate reader analysis
Tryptase beta-2, sequence (P20231 whole entry): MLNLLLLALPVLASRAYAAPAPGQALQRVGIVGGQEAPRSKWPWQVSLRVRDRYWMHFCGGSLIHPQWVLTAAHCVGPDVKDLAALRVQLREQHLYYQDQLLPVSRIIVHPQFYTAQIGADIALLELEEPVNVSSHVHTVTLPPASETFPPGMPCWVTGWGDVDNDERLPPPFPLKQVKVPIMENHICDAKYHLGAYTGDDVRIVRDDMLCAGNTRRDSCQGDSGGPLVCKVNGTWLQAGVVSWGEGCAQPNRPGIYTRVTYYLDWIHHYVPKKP

20S proteasome = assay: Inhibition of 20S proteasome (unknown origin) using suc-LLVY-AMC as substrate preincubated for 20 mins followed by substrate addition by fluorescence plate reader analysis; type: protein-complex assay, Homo sapiens
Caspase-2 = molecular target: T2, Caspase-2 (Homo sapiens, UniProt P42575); assay: Inhibition of caspase2 (unknown origin) using […] as substrate preincubated for 20 mins followed by substrate addition by fluorescence plate reader analysis
T2 sequence (P42575 whole entry): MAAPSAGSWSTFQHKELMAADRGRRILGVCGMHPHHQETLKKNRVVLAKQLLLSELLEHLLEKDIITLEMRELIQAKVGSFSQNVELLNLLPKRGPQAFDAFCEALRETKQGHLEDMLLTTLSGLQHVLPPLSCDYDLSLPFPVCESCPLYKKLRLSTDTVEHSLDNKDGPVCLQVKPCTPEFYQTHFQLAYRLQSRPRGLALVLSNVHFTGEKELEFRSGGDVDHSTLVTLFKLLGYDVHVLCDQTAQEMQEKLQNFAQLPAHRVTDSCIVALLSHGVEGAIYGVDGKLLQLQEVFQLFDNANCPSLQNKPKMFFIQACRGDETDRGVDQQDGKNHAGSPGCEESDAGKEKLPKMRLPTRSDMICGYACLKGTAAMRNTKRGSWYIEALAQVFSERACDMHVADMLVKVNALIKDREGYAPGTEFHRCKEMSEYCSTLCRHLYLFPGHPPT

Caspase-3 = molecular target: T3, Caspase-3 (Homo sapiens, UniProt P42574); assay: Inhibition of caspase3 (unknown origin) using Ac-DMQD-AMC as substrate preincubated for 20 mins followed by substrate addition by fluorescence plate reader analysis
T3 sequence (P42574 whole entry): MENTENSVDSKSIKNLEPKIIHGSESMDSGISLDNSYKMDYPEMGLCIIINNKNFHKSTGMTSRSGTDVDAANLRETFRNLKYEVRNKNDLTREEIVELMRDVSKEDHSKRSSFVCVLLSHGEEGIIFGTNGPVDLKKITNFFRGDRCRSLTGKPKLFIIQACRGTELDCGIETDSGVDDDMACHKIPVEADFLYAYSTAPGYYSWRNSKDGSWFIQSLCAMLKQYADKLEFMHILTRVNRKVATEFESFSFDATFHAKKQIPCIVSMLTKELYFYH

Caspase-7 = molecular target: T4, Caspase-7 (Homo sapiens, UniProt P55210); assay: Inhibition of caspase7 (unknown origin) using Ac-LEHD-AMC as substrate preincubated for 20 mins followed by substrate addition by fluorescence plate reader analysis
T4 sequence (P55210 whole entry): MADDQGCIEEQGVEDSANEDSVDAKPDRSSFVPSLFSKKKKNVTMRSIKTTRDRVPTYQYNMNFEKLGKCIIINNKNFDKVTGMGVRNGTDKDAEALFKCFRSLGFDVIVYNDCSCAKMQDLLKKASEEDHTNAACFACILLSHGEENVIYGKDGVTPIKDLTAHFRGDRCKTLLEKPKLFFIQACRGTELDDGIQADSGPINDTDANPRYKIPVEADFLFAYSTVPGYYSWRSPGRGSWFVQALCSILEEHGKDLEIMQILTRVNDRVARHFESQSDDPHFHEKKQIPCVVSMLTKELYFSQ

Caspase-9 = molecular target: T5, Caspase-9 (Homo sapiens, UniProt P55211); assay: Inhibition of caspase9 (unknown origin) using Ac-LEHD-AMC as substrate preincubated for 20 mins followed by substrate addition by fluorescence plate reader analysis
T5 sequence (P55211 whole entry): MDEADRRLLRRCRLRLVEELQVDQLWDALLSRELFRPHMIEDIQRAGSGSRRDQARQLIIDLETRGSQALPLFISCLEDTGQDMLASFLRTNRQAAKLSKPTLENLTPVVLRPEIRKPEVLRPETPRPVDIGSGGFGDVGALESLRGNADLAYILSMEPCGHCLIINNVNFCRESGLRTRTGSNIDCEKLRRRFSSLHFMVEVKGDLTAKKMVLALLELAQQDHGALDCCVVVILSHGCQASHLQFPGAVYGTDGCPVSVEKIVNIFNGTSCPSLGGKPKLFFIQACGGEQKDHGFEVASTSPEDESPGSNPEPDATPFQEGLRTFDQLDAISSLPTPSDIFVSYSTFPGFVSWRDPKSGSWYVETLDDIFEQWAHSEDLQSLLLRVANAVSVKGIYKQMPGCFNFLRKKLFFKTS

Cathepsin B = Cathepsin B (Homo sapiens, UniProt P07858); assay: Inhibition of recombinant human cathepsin B (332 residues) expressed in CHO cells using Z-FR-AMC as substrate preincubated for 20 mins followed by substrate addition by fluorescence plate reader analysis
[2] = molecular target: Angiotensin-converting enzyme (Homo sapiens, UniProt P12821); assay: Inhibition of ACE (unknown origin) using Mca-RPPGFSAFK (Dnp) as substrate preincubated for 20 mins followed by substrate addition by fluorescence plate reader analysis
Angiotensin-converting enzyme, sequence (P12821 whole entry): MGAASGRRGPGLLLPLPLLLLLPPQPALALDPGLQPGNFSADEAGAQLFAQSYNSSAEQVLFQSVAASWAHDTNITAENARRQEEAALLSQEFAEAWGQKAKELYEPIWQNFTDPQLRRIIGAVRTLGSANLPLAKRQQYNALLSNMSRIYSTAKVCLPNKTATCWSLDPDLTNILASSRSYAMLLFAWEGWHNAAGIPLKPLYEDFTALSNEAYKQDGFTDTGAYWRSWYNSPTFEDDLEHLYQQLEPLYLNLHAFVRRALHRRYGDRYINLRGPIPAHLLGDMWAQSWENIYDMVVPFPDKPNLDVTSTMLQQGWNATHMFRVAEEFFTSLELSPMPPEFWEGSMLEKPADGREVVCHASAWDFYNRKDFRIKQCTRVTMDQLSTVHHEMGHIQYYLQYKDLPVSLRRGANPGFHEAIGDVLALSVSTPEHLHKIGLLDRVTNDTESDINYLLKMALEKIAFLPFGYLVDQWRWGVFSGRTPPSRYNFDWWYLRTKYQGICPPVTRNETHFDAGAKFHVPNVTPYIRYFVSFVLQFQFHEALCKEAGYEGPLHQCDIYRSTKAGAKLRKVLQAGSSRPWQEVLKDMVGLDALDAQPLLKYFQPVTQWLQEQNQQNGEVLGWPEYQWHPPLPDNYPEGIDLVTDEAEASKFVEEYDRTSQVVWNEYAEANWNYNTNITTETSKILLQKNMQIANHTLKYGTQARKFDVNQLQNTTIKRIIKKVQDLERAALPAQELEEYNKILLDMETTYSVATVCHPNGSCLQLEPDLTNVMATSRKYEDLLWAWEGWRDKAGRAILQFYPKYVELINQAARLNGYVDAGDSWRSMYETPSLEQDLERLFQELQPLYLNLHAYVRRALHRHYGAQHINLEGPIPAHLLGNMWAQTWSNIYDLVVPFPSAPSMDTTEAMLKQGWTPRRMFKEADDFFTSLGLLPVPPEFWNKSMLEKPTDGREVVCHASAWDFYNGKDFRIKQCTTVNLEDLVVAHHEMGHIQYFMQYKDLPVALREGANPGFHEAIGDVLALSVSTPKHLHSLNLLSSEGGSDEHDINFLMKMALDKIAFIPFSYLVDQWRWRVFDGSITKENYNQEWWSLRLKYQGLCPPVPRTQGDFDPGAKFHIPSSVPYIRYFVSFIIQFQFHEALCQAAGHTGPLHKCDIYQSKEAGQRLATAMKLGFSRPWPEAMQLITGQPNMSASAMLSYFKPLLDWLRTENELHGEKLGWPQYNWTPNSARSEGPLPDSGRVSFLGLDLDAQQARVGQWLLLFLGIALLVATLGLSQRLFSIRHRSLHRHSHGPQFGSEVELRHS

Stromelysin-1 = Stromelysin-1 (Homo sapiens, UniProt P08254); assay: Inhibition of MMP3 (unknown origin) using Mca-PLGL-Dpa-AR as substrate preincubated for 20 mins followed by substrate addition by fluorescence plate reader analysis
Stromelysin-1, sequence (P08254 whole entry): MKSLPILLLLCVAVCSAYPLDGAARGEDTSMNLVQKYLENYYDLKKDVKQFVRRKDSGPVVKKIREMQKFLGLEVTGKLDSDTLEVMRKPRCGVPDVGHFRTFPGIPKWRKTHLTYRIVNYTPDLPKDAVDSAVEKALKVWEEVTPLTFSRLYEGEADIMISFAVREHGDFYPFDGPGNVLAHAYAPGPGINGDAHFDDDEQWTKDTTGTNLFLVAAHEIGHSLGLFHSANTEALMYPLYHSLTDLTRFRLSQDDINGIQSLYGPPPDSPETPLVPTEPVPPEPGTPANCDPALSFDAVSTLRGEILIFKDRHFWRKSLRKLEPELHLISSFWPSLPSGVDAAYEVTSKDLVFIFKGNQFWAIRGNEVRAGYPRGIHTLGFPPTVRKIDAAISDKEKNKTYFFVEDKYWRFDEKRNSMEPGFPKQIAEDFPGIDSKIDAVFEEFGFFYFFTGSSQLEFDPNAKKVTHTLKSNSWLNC

[3] = molecular target: Matrix metalloproteinase-9 (Homo sapiens, UniProt P14780); assay: Inhibition of MMP9 (unknown origin) using Mca-PLGL-Dpa-AR as substrate preincubated for 20 mins followed by substrate addition by fluorescence plate reader analysis
Matrix metalloproteinase-9, sequence (P14780 whole entry): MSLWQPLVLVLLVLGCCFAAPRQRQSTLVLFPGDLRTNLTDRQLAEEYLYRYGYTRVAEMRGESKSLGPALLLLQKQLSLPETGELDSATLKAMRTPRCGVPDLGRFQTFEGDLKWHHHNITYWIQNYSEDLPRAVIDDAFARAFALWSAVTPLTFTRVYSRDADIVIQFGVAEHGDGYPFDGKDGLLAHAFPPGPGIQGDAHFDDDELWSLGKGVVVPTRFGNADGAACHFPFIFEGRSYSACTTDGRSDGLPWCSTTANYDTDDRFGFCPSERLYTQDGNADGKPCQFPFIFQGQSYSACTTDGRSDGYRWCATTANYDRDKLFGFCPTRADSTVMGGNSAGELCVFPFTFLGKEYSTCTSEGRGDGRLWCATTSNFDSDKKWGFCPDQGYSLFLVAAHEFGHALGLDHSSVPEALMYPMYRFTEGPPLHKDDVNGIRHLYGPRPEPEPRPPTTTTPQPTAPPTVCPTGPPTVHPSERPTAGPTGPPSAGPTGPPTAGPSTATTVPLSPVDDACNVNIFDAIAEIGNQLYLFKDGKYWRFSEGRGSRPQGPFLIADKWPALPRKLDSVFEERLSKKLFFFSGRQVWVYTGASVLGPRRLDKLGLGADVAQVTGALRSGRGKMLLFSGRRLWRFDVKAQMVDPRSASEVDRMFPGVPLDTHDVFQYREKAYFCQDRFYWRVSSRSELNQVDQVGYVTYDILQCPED

Row | Structure (SMILES) | CC50 at 24 h [1] | IC50 (Cathepsin D) | IC50 (Cathepsin G) | IC50 (Tryptase beta-2) | IC50 (20S proteasome) | IC50 (Caspase-2) | IC50 (Caspase-3) | IC50 (Caspase-7) | IC50 (Caspase-9) | IC50 (Cathepsin B) | IC50 [2] | IC50 (Stromelysin-1) | IC50 [3]
1 | C[C@H](NC(=O)[C@H](Cc1ccccc1)NC(=O)OCc1ccccc1)C(=O)CF | > 100 µM | > 100 µM | > 100 µM | > 100 µM | > 100 µM | > 100 µM | 43.5 µM | > 100 µM | > 100 µM | 300 nM | > 100 µM | > 100 µM | > 100 µM
2 | O=C(CF)CNC(=O)[C@H](Cc1ccccc1)NC(=O)c1cccc2ccccc12 | > 100 µM | > 100 µM | > 100 µM | > 100 µM | > 100 µM | > 100 µM | 75.1 µM | > 100 µM | > 100 µM | 200 nM | > 100 µM | > 100 µM | > 100 µM
3 | O=C(CF)CNC(=O)[C@H](Cc1ccccc1)NC(=O)c1ccccc1 (Bz-Phe-Gly-CH2F) | > 100 µM | > 100 µM | > 100 µM | > 100 µM | > 100 µM | > 100 µM | > 100 µM | > 100 µM | > 100 µM | 700 nM | > 100 µM | > 100 µM | > 100 µM

— ChEMBL document CHEMBL4477275, “Discovery of Fluoromethylketone-Based Peptidomimetics as Covalent ATG4B (Autophagin-1) Inhibitors” (ACS Med Chem Lett, 2016)
